The values below come from PMC5663466 (Journal of proteome research, 2017).

Experiment [1] deals with tyrosine and serine/threonine kinases. As to conditions: cited from earlier work.
In experiment [2] the test system is protein and lipid kinases in HeLa cell lysate. Description: Affinity pulldown-soluble competition in duplex SILAC-labeled HeLa cell lysate. As to conditions: 50 μM soluble competitor against affinity matrix 7. It is filed as binding, human. An outline of the steps:
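HeLa cells SILAC-labelled for ≥5 doublings in Lys/Arg-free DMEM with 10% dialysed FBS, 200 μg/ml proline and 0.2 mM light or heavy Lys/Arg, then lysed in modified RIPA buffer. Lysate (300 μg, 2 mg/ml) was pre-incubated 20 min at 4°C with DMSO or test compound (1% DMSO final), then pulled down 3 h at 4°C. SILAC channel beads were combined after washing, digested on-bead with LysC then trypsin, and run as single-shot nanoLC-MS/MS.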

For `Cc1nc(Nc2ncc(C(=O)Nc3c(C)cccc3Cl)s2)cc(N2CCN(CCO)CC2)n1` [dasatinib], the “number of tyrosine and serine/threonine kinases inhibited” value in experiment [1] is “over 30”.
As to `COc1cc2c(Oc3ccc(NC(=O)C4(C(=O)Nc5ccc(F)cc5)CC4)cc3F)ccnc2cc1OCCCN1CCOCC1` [foretinib], the “number of protein and lipid kinases with specific interaction” value in experiment [2] came to 29.
